Experimental data taken from ChEMBL document CHEMBL1122356, “The antihypertensive and positive inotropic diterpene forskolin: effects of structural modifications on its activity” (J Med Chem, 1983).
pEC50: −log10 of the molar value. Activity calls are given as the source filed them. The rule behind the calls is not given here.

Tests used:
[1] = species: Rattus norvegicus; test: Difference in systolic blood pressure observed prior to the first application and 2 hr after the fifth application to spontaneously hypertensive rats(SHR); assay type: functional, Artery
How it was run: (§1)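 Groups of six conscious male SH rats (Wistar-Okamoto origin, 250-300 g, 12-16 weeks; systolic pressure >160 mmHg) received 25 mg/kg po daily for 5 days as a 0.5% carboxymethylcellulose suspension, with vehicle controls. Systolic pressure was taken by tail-cuff after warming at 37-38 °C for 10 min, before the first dose and 2 h after each dose. Paired t test; only falls >15 mmHg with p < 0.05 were listed.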

[2] = species: Felis catus; test: Effective dose in cat was determined; assay type: functional
How it was run: (§2)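 Cats of either sex (3.0-4.5 kg) under chloralose anesthesia (70 mg/kg iv). Compounds were dissolved in propylene glycol (10 mg/mL stock), diluted in distilled water and injected iv via the femoral vein at 30, 100, 300, 500 and 1000 µg/kg, three animals per dose. Fall in mean arterial pressure (femoral artery transducer) was read at 10 min. ED20 was taken from log dose-response curves.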

[3] = species: Cavia porcellus; test: Positive ionotropic activity (0.1x10E 6 g/mL) was determined in guinea pig; no significant activity; assay type: functional, organism-based
[4] = species: Rattus norvegicus; test: Difference in systolic blood pressure observed prior to the first application and 2 hr after the fifth application to spontaneously hypertensive rats (SHR); assay type: functional, Artery; how it was run: as §1
[5] = test system: Rattus norvegicus; test: Difference in systolic blood pressure observed prior to the first application and 2 hr after the fifth application at 20 mg/kg, po daily for 5 days to spontaneously hypertensive rats (SHR); assay type: functional, Artery
How it was run: (§3)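 Male SH rats (Wistar-Okamoto derived, 250-300 g, 12-16 weeks old) with systolic pressure above 160 mmHg, in groups of six. The dose was given orally once daily for 5 days as a suspension in 0.5% carboxymethylcellulose, and a vehicle control group was run. Systolic pressure was read by tail-cuff after 10 min warming at 37-38 °C, before dosing and 2 h post-dose. Paired Student's t test.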

[6] = test system: Felis catus; test: Percent fall in blood pressure, 10 min after intravenous administration at doses 300 ug/kg in cat; assay type: functional; how it was run: as §2
[7] = species: Cavia porcellus; test: Positive ionotropic activity determined as effective concentration in guinea pig; Range 6.8*10e-7 to 1.75x10E-6M; assay type: functional, organism-based
[8] = test system: Rattus norvegicus; test: Difference in systolic blood pressure observed prior to the first application and 2 hr after the fifth application at 10 mg/kg, po daily for 5 days to spontaneously hypertensive rats (SHR); assay type: functional, Artery; how it was run: as §3
[9] = test system: Rattus norvegicus; test: Difference in systolic blood pressure observed prior to the first application and 2 hr after the fifth application at 5 mg/kg, po daily for 5 days to spontaneously hypertensive rats (SHR); assay type: functional, Artery; how it was run: as §3
[10] = species: Rattus norvegicus; test: Difference in systolic blood pressure observed prior to the first application and 2 hr after the fifth application to spontaneously hypertensive rats (SHR); NS denotes not significant; assay type: functional, organism-based; settings: Artery
[11] = test system: Felis catus; test: Percent fall in blood pressure, 10 min after intravenous administration at doses 500 ug/kg in cat; assay type: functional; how it was run: as §2

Compound | ED20 [2] [mg/kg] | Activity [3] | Delta blood pressure [4] [mmHg] | also measured
C=C[C@@]1(C)CC(=O)[C@]2(O)C3(C)[C@@H](O[Si](C)(C)C)CCC(C)(C)[C@@H]3C(O)C(OC(C)=O)[C@@]2(C)O1 (stereo not given in full) | > 0.5 |  |  | Delta blood pressure [1]: 0 mmHg
C=C[C@@]1(C)CC(=O)[C@@]23OS(=O)O[C@H]4CCC(C)(C)[C@H](C5OS(=O)OC5[C@@]2(C)O1)C43C (stereo not given in full) | > 0.5 | no significant activity |  | Delta blood pressure [1]: 0 mmHg
C=C[C@@]1(C)CC(=O)[C@]2(O)C3(C)[C@@H](O)CCC(C)(C)[C@@H]3C(O)C(OC(=O)N(CC)CC)[C@@]2(C)O1 (stereo not given in full) | > 0.5 | no significant activity | 0 | 
C=C[C@@]1(C)CC(=O)[C@]2(O)C3(C)[C@@H](OC)CCC(C)(C)[C@@H]3C(OC(C)=O)C(O)[C@@]2(C)O1 (stereo not given in full) | > 0.5 | no significant activity | -25.3 | 
C=C[C@@]1(C)CC(=O)[C@@]23OC(=O)O[C@H]4CCC(C)(C)[C@H](C(O)C(OC(C)=O)[C@@]2(C)O1)C43C (stereo not given in full) | > 0.5 | no significant activity | -16.7 | 
C=C[C@@]1(C)CC(=O)[C@]2(O)C3(C)[C@@H](OCc4ccccc4)CCC(C)(C)[C@@H]3C(O)C(OC(=O)C(C)(C)Br)[C@@]2(C)O1 (stereo not given in full) | > 0.5 |  |  | Delta blood pressure [1]: 0 mmHg
CC[C@@]1(C)CC(=O)[C@]2(O)C3(C)[C@@H](O)CCC(C)(C)[C@@H]3C(O)C(OC(C)=O)[C@@]2(C)O1 (stereo not given in full) | > 0.5 |  |  | Delta blood pressure [5]: -15.7 mmHg
C=C[C@@]1(C)CC(=O)[C@]2(O)C3(C)[C@@H](O)CCC(C)(C)[C@@H]3C(O)C(OS(=O)(=O)c3ccc(C)cc3)[C@@]2(C)O1 (stereo not given in full) | > 0.5 | no significant activity |  | Delta blood pressure [1]: -27.3 mmHg
C=C[C@@]1(C)CC(=O)[C@]2(O)C3(C)[C@@H](O)CCC(C)(C)[C@@H]3C(O)C(OC(C)=O)[C@@]2(C)O1 (stereo not given in full) | 0.038 | no significant activity | -26 | 
C=C[C@@]1(C)CC(=O)[C@]2(O)C3(C)[C@@H](O)CCC(C)(C)[C@@H]3C3OC(=O)OC3[C@@]2(C)O1 (stereo not given in full) | > 0.5 |  | -24.67 | 
C=C[C@@]1(C)CC(=O)[C@]2(O)C3(C)[C@@H](OCCN(CC)CC)CCC(C)(C)[C@@H]3C(OC(C)=O)C(O)[C@@]2(C)O1.Cl (stereo not given in full) | > 0.5 | no significant activity | -26.7 | 
C=C[C@@]1(C)CC(=O)[C@@]23OS(=O)O[C@H]4CCC(C)(C)[C@H](C(O)C(OC(C)=O)[C@@]2(C)O1)C43C (stereo not given in full) | > 0.5 | no significant activity |  | Delta blood pressure [1]: -31 mmHg
C=C[C@@]1(C)C[C@H](O)[C@]2(O)C3(C)[C@@H](O)CCC(C)(C)[C@@H]3C(O)C(OC(C)=O)[C@@]2(C)O1 (stereo not given in full) | > 0.5 |  | 0 | 
C=C[C@@]1(C)CC(=O)[C@]2(O)C3(C)[C@@H](O)CCC(C)(C)[C@@H]3C(OC(C)=O)C(OC(=O)CC)[C@@]2(C)O1 (stereo not given in full) | > 0.5 |  | 0 | 
CC(=O)OC1C(O)[C@H]2C(C)(C)CC[C@H](O)C2(C)[C@@]2(O)C(=O)C[C@](C)(C3CO3)O[C@]12C (stereo not given in full) | > 0.5 |  |  | Delta blood pressure [1]: -22.67 mmHg
C=C[C@@]1(C)CC(=O)[C@]2(O)C3(C)C(=O)CCC(C)(C)[C@@H]3C(O)C(OC(C)=O)[C@@]2(C)O1 (stereo not given in full) | > 0.5 | no significant activity | 0 | 
CC(=O)OC1C(O)[C@H]2C(C)(C)CC[C@H](O)C2(C)[C@@]2(O)C(=O)C[C@](C)(C=O)O[C@]12C (stereo not given in full) | > 0.5 |  |  | Delta blood pressure [1]: -22 mmHg

Compound | ED20 [2] [mg/kg] | Activity [3] | Delta blood pressure [4] [mmHg] | also measured
C=C[C@@]1(C)CC(=O)[C@]2(O)C3(C)[C@@H](O)CCC(C)(C)[C@@H]3C(OC(=O)CC)C(O)[C@@]2(C)O1 (stereo not given in full) | > 0.5 |  |  | Delta blood pressure [5]: -26.33 mmHg
C=C[C@@]1(C)CC(=O)[C@]2(O)C3(C)[C@@H](O)CCC(C)(C)[C@@H]3C(OC(C)=O)C(O)[C@@]2(C)O1 (stereo not given in full) | > 0.5 | no significant activity | -28 | Decrease in blood pressure [6]: 20%; pEC50 [7]: 5.96
C=C[C@@]1(C)C[C@H](O)[C@]2(O)C3(C)[C@@H](O)CCC(C)(C)[C@@H]3C(O)C(O)[C@@]2(C)O1 (stereo not given in full) | > 0.5 | no significant activity |  | Delta blood pressure [8]: -19.3 mmHg
Nc1cc(N2CCCCC2)nc(N)[n+]1[O-] [MINOXIDIL] | > 0.5 | no significant activity |  | Delta blood pressure [9]: -51.2 mmHg
C=C[C@@]1(C)CC(=O)[C@]2(O)C3(C)C(O)CCC(C)(C)[C@@H]3C(OC(C)=O)C(OC(C)=O)[C@@]2(C)O1 (stereo not given in full) | > 0.5 | no significant activity | -24.3 | 
CN1CCN(CC(O)[C@@]2(C)CC(=O)[C@]3(O)C4(C)[C@@H](O)CCC(C)(C)[C@@H]4C(O)C(O)[C@@]3(C)O2)CC1.Cl.Cl (stereo not given in full) | > 0.5 | no significant activity |  | Delta blood pressure [10]: inactive
C=C[C@@]1(C)CC(=O)[C@]2(O)C3(C)[C@@H](OC(=O)C(C)(C)C)CCC(C)(C)[C@@H]3C(O)C(OC(=O)C(C)(C)C)[C@@]2(C)O1 (stereo not given in full) | > 0.5 |  |  | Delta blood pressure [1]: 0 mmHg
C=C[C@@]1(C)CC(=O)[C@]2(O)C3(C)[C@@H](OC)CCC(C)(C)[C@@H]3C(O)C(OC(C)=O)[C@@]2(C)O1 (stereo not given in full) | > 0.5 | no significant activity | 0 | 
C=C[C@@]1(C)CC(=O)[C@@]23OC(=O)O[C@H]4CCC(C)(C)[C@H](C5OC(=O)OC5[C@@]2(C)O1)C43C (stereo not given in full) | > 0.5 | no significant activity | -23 | 
C=C[C@@]1(C)CC(=O)[C@]2(O)C3(C)[C@@H](O)CCC(C)(C)[C@@H]3C(O)C(OC(=O)CCC)[C@@]2(C)O1 (stereo not given in full) | > 0.5 | no significant activity | -19.7 | 
C=C[C@@]1(C)CC(=O)[C@]2(O)[C@@]3(C)[C@@H](O)CCC(C)(C)[C@@H]3[C@H](O)[C@H](O)[C@@]2(C)O1 | > 0.5 | no significant activity | -24.6 | Decrease in blood pressure [11]: 20%
C=C[C@@]1(C)CC(=O)[C@]2(O)C3(C)[C@@H](OC(=O)Nc4ccccc4)CCC(C)(C)[C@@H]3C(O)C(OC(C)=O)[C@@]2(C)O1 (stereo not given in full) | > 0.5 |  |  | Delta blood pressure [10]: inactive
C=C[C@@]1(C)CC(=O)[C@@H]2C3(C)CCCC(C)(C)[C@@H]3C(O)C(OC(C)=O)[C@@]2(C)O1 (stereo not given in full) | > 0.5 | no significant activity | 0 | 
C=C[C@@]1(C)CC(=O)[C@]2(O)C3(C)[C@@H](O)CCC(C)(C)[C@@H]3C(O)C(OC(=O)CC)[C@@]2(C)O1 (stereo not given in full) | > 0.5 |  | -25.3 | 
C=C[C@@]1(C)CC(=O)[C@]2(O)C3(C)[C@@H](O)CCC(C)(C)[C@@H]3C(O)C(OC(=O)OCC)[C@@]2(C)O1 (stereo not given in full) | > 0.5 | no significant activity | 0 | 
C=C[C@@]1(C)CC(=O)[C@]2(O)C3(C)[C@@H](O)CCC(C)(C)[C@@H]3C(O)C(OC=O)[C@@]2(C)O1 (stereo not given in full) | > 0.5 | no significant activity | -23.7 | 
